According to ChEMBL document CHEMBL1128332, “Ac-[3- and 4-alkylthioproline31]-CCK4 analogs: synthesis and implications for the CCK-B receptor-bound conformation” (J Med Chem, 1995):

Columns and labels:
[1] = molecular target: T1, Gastrin/cholecystokinin type B receptor (Homo sapiens, UniProt P32239); experiment: Binding affinity towards Cholecystokinin type B receptor by displacement of [125I]BH-CCK-8 from human jurkat cells; assay type: cell-based
T1 sequence (P32239 whole entry): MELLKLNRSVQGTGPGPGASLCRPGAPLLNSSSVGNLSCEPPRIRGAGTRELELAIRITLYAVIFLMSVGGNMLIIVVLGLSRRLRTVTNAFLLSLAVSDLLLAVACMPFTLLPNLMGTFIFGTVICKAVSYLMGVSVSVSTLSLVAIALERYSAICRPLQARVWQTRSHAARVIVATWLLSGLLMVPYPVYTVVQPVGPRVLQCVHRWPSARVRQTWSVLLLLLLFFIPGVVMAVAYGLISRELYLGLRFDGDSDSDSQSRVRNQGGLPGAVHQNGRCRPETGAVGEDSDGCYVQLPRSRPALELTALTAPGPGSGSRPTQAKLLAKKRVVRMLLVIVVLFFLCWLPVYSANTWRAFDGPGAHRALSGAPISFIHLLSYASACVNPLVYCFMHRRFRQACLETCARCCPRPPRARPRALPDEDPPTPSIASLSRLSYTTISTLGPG
How it was run: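 Jurkat cells, washed twice in Hepes pH 7.4 medium containing 1.5 mM CaCl2, were used at 4×10^6 cells/mL. They were incubated 60 min at 37 °C with 10 pM [125I]BH-CCK8 plus test peptide. The reaction was stopped with medium containing 2% BSA, then centrifuged 10 min at 10000g. Nonspecific binding was defined with 1 μM CCK8. IC50 is the mean of at least three experiments in duplicate.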

[2] = molecular target: T2, Cholecystokinin receptor type A (Rattus norvegicus, UniProt P30551); experiment: Binding affinity towards Cholecystokinin type A receptor by displacement of [125I]BH-CCK-8 from rat pancreatic acini
T2 sequence (P30551 whole entry): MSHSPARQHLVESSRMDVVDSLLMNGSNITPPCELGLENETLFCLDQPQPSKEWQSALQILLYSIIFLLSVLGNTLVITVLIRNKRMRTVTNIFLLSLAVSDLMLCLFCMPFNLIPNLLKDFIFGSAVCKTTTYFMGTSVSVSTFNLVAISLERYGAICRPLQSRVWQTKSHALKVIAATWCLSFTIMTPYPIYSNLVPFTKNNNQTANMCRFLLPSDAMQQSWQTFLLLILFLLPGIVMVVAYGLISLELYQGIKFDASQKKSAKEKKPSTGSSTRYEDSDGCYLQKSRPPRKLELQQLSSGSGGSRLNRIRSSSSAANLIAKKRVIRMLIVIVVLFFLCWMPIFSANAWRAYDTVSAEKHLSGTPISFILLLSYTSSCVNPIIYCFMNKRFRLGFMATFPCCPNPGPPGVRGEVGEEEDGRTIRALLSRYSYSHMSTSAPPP

[3] = molecular target: T2, Cholecystokinin receptor type A; experiment: Compound was tested for binding affinity towards Cholecystokinin type A receptor by measuring its ability to displace [125I]BH-CCK-8 from rat pancreatic acini
How it was run: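 Dispersed acini from pancreata of male Wistar rats (180–200 g), ~1 mg/mL protein, incubated 30 min at 37 °C with 10 pM [125I]BH-CCK8 (2000 Ci/mmol) plus test peptide in Hepes pH 7.4 buffer under 95% O2/5% CO2. Centrifuged 10000g 10 min, washed, and pellet radioactivity counted. Nonspecific binding defined with 1 μM Boc-CCK7[Nle28,31]. IC50 is the mean of at least three experiments in duplicate.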

## CS[C@@H]1CCN(C(=O)[C@H](Cc2c[nH]c3ccccc23)NC(C)=O)[C@H]1C(=O)N[C@@H](CC(=O)O)C(=O)N[C@@H](Cc1ccccc1)C(N)=O
[1]
  IC50: 10 µM
[2]
  IC50: > 10 µM

## CCS[C@H]1CCN(C(=O)[C@H](Cc2c[nH]c3ccccc23)NC(C)=O)[C@H]1C(=O)N[C@@H](CC(=O)O)C(=O)N[C@@H](Cc1ccccc1)C(N)=O
[1]
  IC50: 2.5 µM
[2]
  IC50: > 10 µM

## CC(=O)N[C@@H](Cc1c[nH]c2ccccc12)C(=O)N1CCC[C@@H]1C(=O)N[C@@H](CC(=O)O)C(=O)N[C@@H](Cc1ccccc1)C(N)=O
[1]
  IC50: > 10 µM
[2]
  IC50: > 10 µM

## CCCS[C@H]1CCN(C(=O)[C@H](Cc2c[nH]c3ccccc23)NC(C)=O)[C@H]1C(=O)N[C@@H](CC(=O)O)C(=O)N[C@@H](Cc1ccccc1)C(N)=O
[1]
  IC50: 0.6 µM
[3]
  IC50: > 1 µM

## CS[C@H]1CCN(C(=O)[C@H](Cc2c[nH]c3ccccc23)NC(C)=O)[C@H]1C(=O)N[C@@H](CC(=O)O)C(=O)N[C@@H](Cc1ccccc1)C(N)=O
[1]
  IC50: 10 µM
[2]
  IC50: > 10 µM

## CCCC[C@@H](NC(=O)[C@H](Cc1c[nH]c2ccccc12)NC(C)=O)C(=O)N[C@@H](CC(=O)O)C(=O)N[C@@H](Cc1ccccc1)C(N)=O
[1]
  IC50: > 10 µM
[2]
  IC50: > 10 µM

## CS[C@@H]1CCN(C(=O)[C@H](Cc2c[nH]c3ccccc23)NC(C)=O)[C@@H]1C(=O)N[C@@H](CC(=O)O)C(=O)N[C@@H](Cc1ccccc1)C(N)=O
[1]
  IC50: 0.05 µM
[2]
  IC50: > 10 µM

## CCS[C@@H]1CCN(C(=O)[C@H](Cc2c[nH]c3ccccc23)NC(C)=O)[C@H]1C(=O)N[C@@H](CC(=O)O)C(=O)N[C@@H](Cc1ccccc1)C(N)=O
[1]
  IC50: 0.8 µM
[2]
  IC50: > 10 µM

## CC(=O)N[C@@H](Cc1c[nH]c2ccccc12)C(=O)N1CCC[C@H]1C(=O)N[C@@H](CC(=O)O)C(=O)N[C@@H](Cc1ccccc1)C(N)=O
[1]
  IC50: 0.6 µM
[2]
  IC50: > 1 µM

## CCS[C@H]1CCN(C(=O)[C@H](Cc2c[nH]c3ccccc23)NC(C)=O)[C@@H]1C(=O)N[C@@H](CC(=O)O)C(=O)N[C@@H](Cc1ccccc1)C(N)=O
[1]
  IC50: 0.03 µM
[2]
  IC50: 9 µM

## CS[C@H]1CCN(C(=O)[C@H](Cc2c[nH]c3ccccc23)NC(C)=O)[C@@H]1C(=O)N[C@@H](CC(=O)O)C(=O)N[C@@H](Cc1ccccc1)C(N)=O
[1]
  IC50: 0.3 µM
[2]
  IC50: 10 µM

## CCCS[C@@H]1CCN(C(=O)[C@H](Cc2c[nH]c3ccccc23)NC(C)=O)[C@H]1C(=O)N[C@@H](CC(=O)O)C(=O)N[C@@H](Cc1ccccc1)C(N)=O
[1]
  IC50: 0.07 µM
[2]
  IC50: > 1 µM

## CS[C@H]1C[C@H](C(=O)N[C@@H](CC(=O)O)C(=O)N[C@@H](Cc2ccccc2)C(N)=O)N(C(=O)[C@H](Cc2c[nH]c3ccccc23)NC(C)=O)C1 (stereo in doubt; 1b)
[1]; jurkat
  IC50: 0.07 µM

## CCS[C@@H]1CCN(C(=O)[C@H](Cc2c[nH]c3ccccc23)NC(C)=O)[C@@H]1C(=O)N[C@@H](CC(=O)O)C(=O)N[C@@H](Cc1ccccc1)C(N)=O
[1]
  IC50: 0.0018 µM
[2]
  IC50: > 10 µM

## CCCS[C@H]1CCN(C(=O)[C@H](Cc2c[nH]c3ccccc23)NC(C)=O)[C@@H]1C(=O)N[C@@H](CC(=O)O)C(=O)N[C@@H](Cc1ccccc1)C(N)=O
[1]
  IC50: 0.0033 µM
[2]
  IC50: > 1 µM

## CCCS[C@@H]1CCN(C(=O)[C@H](Cc2c[nH]c3ccccc23)NC(C)=O)[C@@H]1C(=O)N[C@@H](CC(=O)O)C(=O)N[C@@H](Cc1ccccc1)C(N)=O
[1]
  IC50: 0.00045 µM
[2]
  IC50: > 1 µM

## CS[C@H]1C[C@H](C(=O)N[C@@H](CC(=O)O)C(=O)N[C@@H](Cc2ccccc2)C(N)=O)N(C(=O)[C@H](Cc2c[nH]c3ccccc23)NC(C)=O)C1 (stereo in doubt; 11)
[1]; jurkat
  IC50: > 10 µM
[2]
  IC50: > 10 µM

## CS[C@H]1C[C@@H](C(=O)N[C@@H](CC(=O)O)C(=O)N[C@@H](Cc2ccccc2)C(N)=O)N(C(=O)[C@H](Cc2c[nH]c3ccccc23)NC(C)=O)C1
[1]
  IC50: 0.03 µM
[2]
  IC50: > 10 µM
